How the values were obtained:
Adenosine receptor A1 [1] = target: T1, Adenosine receptor A1 (Homo sapiens, UniProt P30542); test: Displacement of [3H]-DPCPX from human A1 adenosine receptor expressed in CHO cell membranes after 90 mins by scintillation counting method
T1 sequence (P30542 whole entry): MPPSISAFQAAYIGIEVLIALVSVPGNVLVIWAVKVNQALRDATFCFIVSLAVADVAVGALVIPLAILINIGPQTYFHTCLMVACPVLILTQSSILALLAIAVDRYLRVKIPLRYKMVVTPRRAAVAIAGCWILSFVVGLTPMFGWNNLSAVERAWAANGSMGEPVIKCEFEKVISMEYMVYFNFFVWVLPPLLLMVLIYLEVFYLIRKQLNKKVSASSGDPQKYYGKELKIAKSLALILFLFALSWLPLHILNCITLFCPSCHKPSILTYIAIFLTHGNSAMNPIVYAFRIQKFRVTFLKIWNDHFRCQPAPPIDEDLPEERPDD
Outline: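 Membranes from CHO cells expressing hA1 (50 µg protein/100 µl) incubated with 1 nM [3H]-DPCPX and varying test concentrations, 25°C, 90 min, 50 mM Tris-HCl pH 7.4. Nonspecific binding with 1 µM DPCPX. Filtration over glass fiber filters, scintillation counting.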

Adenosine receptor A2a [2] = target: T2, Adenosine receptor A2a (Homo sapiens, UniProt P29274); test: Displacement of [3H]-ZM 241,385 from human A2A adenosine receptor expressed in CHO cell membranes after 60 mins by scintillation counting method
T2 sequence (P29274 whole entry): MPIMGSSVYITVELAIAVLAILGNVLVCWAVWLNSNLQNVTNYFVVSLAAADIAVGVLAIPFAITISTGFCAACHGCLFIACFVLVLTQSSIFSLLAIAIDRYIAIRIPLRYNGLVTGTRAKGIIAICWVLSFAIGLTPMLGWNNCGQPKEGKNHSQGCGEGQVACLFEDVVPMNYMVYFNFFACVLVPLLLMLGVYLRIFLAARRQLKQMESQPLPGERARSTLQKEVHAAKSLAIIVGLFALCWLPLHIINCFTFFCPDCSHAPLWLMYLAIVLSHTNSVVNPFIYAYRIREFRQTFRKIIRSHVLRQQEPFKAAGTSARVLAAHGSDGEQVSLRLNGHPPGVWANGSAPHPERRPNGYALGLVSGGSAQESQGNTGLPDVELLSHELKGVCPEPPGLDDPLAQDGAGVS
Outline: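 hA2A CHO membranes (50 µg protein/100 µl), 1 nM [3H]-ZM 241385, graded test concentrations, 60 min at 4°C in 50 mM Tris-HCl pH 7.4 with 10 mM MgCl2. Nonspecific: 1 µM ZM 241385.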

Adenosine receptor A2b = target: T3, Adenosine receptor A2b (Homo sapiens, UniProt P29275); test: Antagonist activity at human A2B adenosine receptor assessed as inhibition of NECA-stimulated cAMP level after 30 mins by Alphascreen assay; assay type: functional
T3 sequence (P29275 whole entry): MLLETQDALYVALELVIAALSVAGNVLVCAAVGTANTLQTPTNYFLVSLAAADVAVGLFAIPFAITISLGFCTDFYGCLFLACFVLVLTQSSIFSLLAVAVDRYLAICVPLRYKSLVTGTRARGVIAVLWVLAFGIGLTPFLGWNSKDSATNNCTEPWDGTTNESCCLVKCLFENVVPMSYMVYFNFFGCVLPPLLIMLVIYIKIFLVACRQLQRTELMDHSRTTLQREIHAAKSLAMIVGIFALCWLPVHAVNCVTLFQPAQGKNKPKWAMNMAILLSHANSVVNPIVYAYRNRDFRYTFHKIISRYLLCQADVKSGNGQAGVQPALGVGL
Outline: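 Cells with compounds and anti-cAMP acceptor beads 30 min, then streptavidin donor beads plus biotinylated cAMP 1 h; AlphaScreen read. IC50 by sigmoid nonlinear regression.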

Adenosine receptor A3 = target: T4, Adenosine receptor A3 (Homo sapiens, UniProt P0DMS8); test: Displacement of [125I]-ABMECA from human A3 adenosine receptor expressed in CHO cell membranes after 120 mins by scintillation counting method
T4 sequence (P0DMS8 whole entry): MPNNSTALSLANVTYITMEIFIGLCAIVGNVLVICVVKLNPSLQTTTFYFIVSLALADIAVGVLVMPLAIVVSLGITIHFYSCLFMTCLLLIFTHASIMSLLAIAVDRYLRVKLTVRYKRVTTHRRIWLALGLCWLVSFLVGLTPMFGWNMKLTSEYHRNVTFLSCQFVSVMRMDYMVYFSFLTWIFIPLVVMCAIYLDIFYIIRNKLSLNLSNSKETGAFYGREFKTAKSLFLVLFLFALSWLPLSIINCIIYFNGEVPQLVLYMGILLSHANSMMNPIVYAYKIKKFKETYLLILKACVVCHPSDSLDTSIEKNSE

[3] = target: T5, Adenosine receptor A1 (Homo sapiens) (UniProt P30542); test: Modulation of human A1 adenosine receptor expressed in CHO cells assessed as forskolin-stimulated cAMP level after 30 mins by Alphascreen assay relative to control; assay type: functional, cell-based
T5 sequence (whole entry): T1 sequence (P30542 whole entry)
Outline: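 In hA1 CHO cells, compounds incubated with Forskolin (5 µM) without agonist; cAMP quantified by AlphaScreen (30 min acceptor-bead step, then 1 h donor beads and biotinylated cAMP). Expressed as % of Forskolin-stimulated cAMP (100%); mean ± SEM.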

Adenosine receptor A1 [4] = target: T1, Adenosine receptor A1; test: Antagonist activity at human A1 adenosine receptor expressed in CHO cells assessed as inhibition of CCPA-induced reduction of forskolin-stimulated cAMP level after 30 mins by Alphascreen assay; assay type: functional, cell-based
Outline: (§1)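 hA1 CHO cells given Forskolin (5 µM) and 1 nM CCPA with varied compound concentrations; AlphaScreen cAMP detection (30 min with acceptor beads, then donor beads/biotinylated cAMP 1 h). IC50 by sigmoid nonlinear regression; Emax as efficacy in reversing CCPA inhibition; mean ± SEM.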

[5] = target: T5, Adenosine receptor A1 (Homo sapiens); test: Antagonist activity at human A1 adenosine receptor expressed in CHO cells assessed as inhibition of CCPA-induced reduction of forskolin-stimulated cAMP level after 30 mins by Alphascreen assay relative to control; assay type: functional, cell-based; outline: as §1
Adenosine receptor A2a [6] = target: T2, Adenosine receptor A2a; test: Inverse agonist activity at human A2A adenosine receptor expressed in CHO cells assessed as inhibition of basal cAMP level after 30 mins by Alphascreen assay; assay type: functional, cell-based
Outline: (§2)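 hA2A CHO cells exposed to varied compound concentrations without agonist, measuring decrease of basal cAMP; AlphaScreen detection (30 min acceptor beads, then 1 h donor beads with biotinylated cAMP). IC50 from sigmoid nonlinear fit, Emax efficacy; mean ± SEM.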

Adenosine receptor A2a [7] = target: T2, Adenosine receptor A2a; test: Inverse agonist activity at human A2A adenosine receptor expressed in CHO cells assessed as inhibition of basal cAMP level after 30 mins by Alphascreen assay relative to control; assay type: functional, cell-based; outline: as §2
Adenosine receptor A2a [8] = target: T2, Adenosine receptor A2a; test: Antagonist activity at human A2A adenosine receptor expressed in CHO cells assessed as inhibition of CGS21680-stimulated cAMP level after 30 mins by Alphascreen assay; assay type: functional, cell-based
Outline: (§3)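 Same hA2A CHO cAMP experiment run in presence of CGS 21680 (10 nM); compounds at varied concentrations, AlphaScreen cAMP detection (30 min, then 1 h). IC50 via sigmoid nonlinear regression, Emax efficacy; four experiments in triplicate, mean ± SEM.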

Adenosine receptor A2a [9] = target: T2, Adenosine receptor A2a; test: Antagonist activity at human A2A adenosine receptor expressed in CHO cells assessed as inhibition of CGS21680-stimulated cAMP level after 30 mins by Alphascreen assay relative to control; assay type: functional, cell-based; outline: as §3
[10] = target: T6, Adenosine receptor A2b (Homo sapiens) (UniProt P29275); test: Antagonist activity at human A2B adenosine receptor assessed as inhibition of NECA-stimulated cAMP level at 10 uM after 30 mins by Alphascreen assay relative to control; assay type: functional
T6 sequence (whole entry): T3 sequence (P29275 whole entry)

Adenosine receptor A2a [11] = target: T2, Adenosine receptor A2a; test: Displacement of [3H]-ZM 241,385 from human A2A adenosine receptor expressed in CHO cell membranes at 10 uM after 60 mins by scintillation counting method relative to control
Outline: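 Using 1 nM [3H]-ZM 241385 on hA2A CHO membranes, 60 min, 4°C, 50 mM Tris-HCl pH 7.4, 10 mM MgCl2; 1 µM ZM 241385 for nonspecific binding; filtered and counted. Percent inhibition measured at 10 µM compound.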

Cc1nc2c(N)nc(NCCc3ccccc3)nc2s1
Ki (Adenosine receptor A1 [1]): 140 nM
Ki (Adenosine receptor A2a [2]): 78 nM
IC50 (Adenosine receptor A2b): 1100 nM
Ki (Adenosine receptor A3): 548 nM

Cc1nc2c(N)nc(NCc3ccccc3)nc2s1
Ki (Adenosine receptor A2a [2]): 532 nM

COc1cccc(CNc2nc(N)c3nc(C)sc3n2)c1
Ki (Adenosine receptor A2a [2]): 212 nM

COc1cccc(CNc2nc(N)c3nc(-c4cnccn4)sc3n2)c1
Ki (Adenosine receptor A2a [2]): 973 nM

Nc1nc(NCc2ccccc2)nc2sc(-c3ccccc3)nc12
Ki (Adenosine receptor A2a [2]): 116 nM

Nc1nc(NCc2cccs2)nc2sc(-c3cnccn3)nc12
Ki (Adenosine receptor A2a [2]): 219 nM

COc1ccccc1CNc1nc(N)c2nc(C)sc2n1
Ki (Adenosine receptor A2a [2]): 135 nM

Cc1nc2c(N)nc(NCCc3cccs3)nc2s1
Ki (Adenosine receptor A1 [1]): 92 nM
Ki (Adenosine receptor A2a [2]): 61 nM
IC50 (Adenosine receptor A2b): 134 nM
Activity [3]: 100%
IC50 (Adenosine receptor A1 [4]): 107 nM
Emax [5]: 98%
IC50 (Adenosine receptor A2a [6]): 83 nM
Emax (Adenosine receptor A2a [7]): 58%
IC50 (Adenosine receptor A2a [8]): 102 nM
Emax (Adenosine receptor A2a [9]): 124%
Ki (Adenosine receptor A3): 1520 nM

Cc1nc2c(N)nc(NCc3cccs3)nc2s1
Ki (Adenosine receptor A2a [2]): 313 nM

Nc1nc(NCCc2ccccc2)nc2sc(-c3ccccc3)nc12
Ki (Adenosine receptor A1 [1]): 121 nM
Ki (Adenosine receptor A2a [2]): 406 nM
IC50 (Adenosine receptor A2b): 4380 nM
Ki (Adenosine receptor A3): 2270 nM

COc1ccc(CCNc2nc(N)c3nc(-c4ccccc4)sc3n2)cc1
Ki (Adenosine receptor A1 [1]): 485 nM
Ki (Adenosine receptor A2a [2]): 403 nM
IC50 (Adenosine receptor A2b): > 10000 nM
inhibition [10]: 33%
Ki (Adenosine receptor A3): 3530 nM

Nc1nc(NCCc2ccc(O)cc2)nc2sc(-c3ccccc3)nc12
Ki (Adenosine receptor A1 [1]): 242 nM
Ki (Adenosine receptor A2a [2]): 96 nM
IC50 (Adenosine receptor A2b): 7520 nM
Ki (Adenosine receptor A3): 1610 nM

Nc1nc(Nc2ccccc2)nc2sc(-c3ccccc3)nc12
Ki (Adenosine receptor A2a [2]): > 10000 nM
inhibition (Adenosine receptor A2a [11]): 1%

Cc1nc2c(N)nc(Nc3ccccc3)nc2s1
Ki (Adenosine receptor A2a [2]): 608 nM

COc1ccccc1CNc1nc(N)c2nc(-c3cnccn3)sc2n1
Ki (Adenosine receptor A2a [2]): 79 nM

COc1ccccc1CNc1nc(N)c2nc(-c3ccccc3)sc2n1
Ki (Adenosine receptor A2a [2]): 4.72 nM
IC50 (Adenosine receptor A2a [6]): 5.34 nM
IC50 (Adenosine receptor A2a [8]): 7.63 nM

COc1cccc(CNc2nc(N)c3nc(-c4ccccc4)sc3n2)c1
Ki (Adenosine receptor A2a [2]): 42 nM
IC50 (Adenosine receptor A2a [6]): 48 nM
Emax (Adenosine receptor A2a [7]): 52%
IC50 (Adenosine receptor A2a [8]): 66 nM
Emax (Adenosine receptor A2a [9]): 128%

Nc1nc(NCc2cccs2)nc2sc(-c3ccccc3)nc12
Ki (Adenosine receptor A2a [2]): 28 nM
IC50 (Adenosine receptor A2a [6]): 36 nM
Emax (Adenosine receptor A2a [7]): 64%
IC50 (Adenosine receptor A2a [8]): 43 nM
Emax (Adenosine receptor A2a [9]): 131%
